Measurements reported in ChEMBL document CHEMBL2311453, “Tetrahydropyrroloquinolinone type dual inhibitors of aromatase/aldosterone synthase as a novel strategy for breast cancer patients with elevated cardiovascular risks” (J Med Chem, 2013).

Molecular target: T1, CYP19 (aromatase) (Homo sapiens, UniProt P11511)
T1 sequence (P11511 whole entry): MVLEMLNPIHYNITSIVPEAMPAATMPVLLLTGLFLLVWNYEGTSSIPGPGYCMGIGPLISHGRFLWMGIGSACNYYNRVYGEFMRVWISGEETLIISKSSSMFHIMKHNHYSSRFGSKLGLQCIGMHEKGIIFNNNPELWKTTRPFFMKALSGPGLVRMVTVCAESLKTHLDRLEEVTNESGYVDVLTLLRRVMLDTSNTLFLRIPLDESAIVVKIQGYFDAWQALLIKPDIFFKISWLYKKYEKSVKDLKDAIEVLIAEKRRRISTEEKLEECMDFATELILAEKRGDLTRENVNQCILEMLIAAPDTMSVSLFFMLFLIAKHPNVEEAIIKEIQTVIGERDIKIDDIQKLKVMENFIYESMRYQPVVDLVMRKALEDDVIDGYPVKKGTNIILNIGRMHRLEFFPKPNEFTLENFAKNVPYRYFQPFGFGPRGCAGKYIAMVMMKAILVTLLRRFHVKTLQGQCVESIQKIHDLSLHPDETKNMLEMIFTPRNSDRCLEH
Test: Inhibition of human CYP19 using [1beta-3H]androstenedione as substrate at 500 nM by 3H2O method
Conditions: probe [1beta-3H]androstenedione
In short: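 Human placental microsomes as CYP19 source. [1β-³H]androstenedione substrate at 500 nM, activity read by ³H₂O release. IC50 is the mean of at least three experiments (relative SD under 25%).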

Compound | inhibition at 500 nM
O=C1CCc2cc(-c3cccnc3)cc3c2N1CC3 | 18%

Molecular target: T2, CYP17 (Homo sapiens, UniProt P05093)
T2 sequence (P05093 whole entry): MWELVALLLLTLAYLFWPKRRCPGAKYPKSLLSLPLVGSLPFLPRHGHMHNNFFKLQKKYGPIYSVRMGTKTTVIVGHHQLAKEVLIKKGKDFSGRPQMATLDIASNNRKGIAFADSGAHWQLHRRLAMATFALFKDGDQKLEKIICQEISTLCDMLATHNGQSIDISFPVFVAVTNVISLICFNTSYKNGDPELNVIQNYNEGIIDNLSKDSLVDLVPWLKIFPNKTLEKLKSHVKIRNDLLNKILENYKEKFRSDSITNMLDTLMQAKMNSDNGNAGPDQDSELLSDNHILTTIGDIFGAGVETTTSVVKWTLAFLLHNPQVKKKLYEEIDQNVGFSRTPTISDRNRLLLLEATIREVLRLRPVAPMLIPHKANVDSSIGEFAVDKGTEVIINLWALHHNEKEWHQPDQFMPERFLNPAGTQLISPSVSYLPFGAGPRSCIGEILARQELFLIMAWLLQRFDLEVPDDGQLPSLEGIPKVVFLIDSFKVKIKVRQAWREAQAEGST
Test: Inhibition of human CYP17 expressed in Escherichia coli using progesterone as substrate at 2 uM
Conditions: probe progesterone
In short: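 Enzyme source was the 90000g sediment of E. coli coexpressing human CYP17 and cytochrome P450 reductase. Progesterone substrate at 25 μM, NADPH cofactor, inhibitor at 2 μM. Percent inhibition is the mean of at least two experiments (SD under 10%).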

Compound | inhibition at 2 µM
O=C1CCc2cc(C(c3ccncc3)c3ccc(Cl)cc3)cc3c2N1CC3 (configuration not stated) | 60%
N#Cc1ccc(C2CCCc3cncn32)cc1 (configuration not stated) [FADROZOLE] | < 3%
O=C1CCc2cc(C(O)c3ccncc3)cc3c2N1CC3 (configuration not stated) | < 3%
CC(c1cccnc1)c1cc2c3c(c1)CCN3C(=O)CC2 (configuration not stated) | < 3%
O=C1CCc2cc(C(O)(c3ccccc3)c3ccncc3)cc3c2N1CC3 (configuration not stated) | 43%
COc1ccc(C(c2ccncc2)c2cc3c4c(c2)CCN4C(=O)CC3)cc1 (stereo in doubt; 3k) | 53%
C=C(c1ccncc1)c1cc2c3c(c1)CCN3C(=O)CC2 | 17%
COc1cccc(C(c2ccncc2)c2cc3c4c(c2)CCN4C(=O)CC3)c1 (configuration not stated) | 50%
O=C1CCc2cc(C(c3ccncc3)c3cccc(Cl)c3)cc3c2N1CC3 (configuration not stated) | 58%
O=C1CCc2cc(C(c3ccncc3)c3ccc(F)cc3)cc3c2N1CC3 (configuration not stated) | 55%
O=C1CCc2cc(Cc3cccnc3)cc3c2N1CC3 | < 3%
Cc1cccc(C(c2ccncc2)c2cc3c4c(c2)CCN4C(=O)CC3)c1 (configuration not stated) | 46%
N#Cc1ccc(C(c2ccc(C#N)cc2)n2cncn2)cc1 [LETROZOLE] | 7%
COc1ccccc1C(c1ccncc1)c1cc2c3c(c1)CCN3C(=O)CC2 (configuration not stated) | 33%
C=C(c1cccnc1)c1cc2c3c(c1)CCN3C(=O)CC2 | < 3%
O=C1CCc2cc(Cc3ccncc3)cc3c2N1CC3 | 8%

Molecular target: T3, Aromatase (Homo sapiens, UniProt P11511)
T3 sequence (P11511 whole entry): T1 sequence (P11511 whole entry)
Test: Inhibition of human CYP19 using [1beta-3H]androstenedione as substrate by 3H2O method
Conditions: not given

Compound | IC50
O=C1CCc2cc(C(c3ccncc3)c3ccc(Cl)cc3)cc3c2N1CC3 (configuration not stated) | 55 nM
O=C1CCc2cc(C(O)c3ccncc3)cc3c2N1CC3 (configuration not stated) | > 5000 nM
CC(c1cccnc1)c1cc2c3c(c1)CCN3C(=O)CC2 (configuration not stated) | > 5000 nM
O=C1CCc2cc(C(O)(c3ccccc3)c3ccncc3)cc3c2N1CC3 (configuration not stated) | 105 nM
COc1ccc(C(c2ccncc2)c2cc3c4c(c2)CCN4C(=O)CC3)cc1 (stereo in doubt; 3k) | 124 nM
C=C(c1ccncc1)c1cc2c3c(c1)CCN3C(=O)CC2 | 565 nM
COc1cccc(C(c2ccncc2)c2cc3c4c(c2)CCN4C(=O)CC3)c1 (configuration not stated) | 59 nM
O=C1CCc2cc(C(c3ccncc3)c3cccc(Cl)c3)cc3c2N1CC3 (configuration not stated) | 19 nM
O=C1CCc2cc(C(c3ccncc3)c3ccc(F)cc3)cc3c2N1CC3 (configuration not stated) | 116 nM
O=C1CCc2cc(Cc3cccnc3)cc3c2N1CC3 | 3340 nM
Cc1cccc(C(c2ccncc2)c2cc3c4c(c2)CCN4C(=O)CC3)c1 (configuration not stated) | 32 nM
COc1ccccc1C(c1ccncc1)c1cc2c3c(c1)CCN3C(=O)CC2 (configuration not stated) | 81 nM
C=C(c1cccnc1)c1cc2c3c(c1)CCN3C(=O)CC2 | > 5000 nM
O=C1CCc2cc(Cc3ccncc3)cc3c2N1CC3 | 2130 nM

Molecular target: T4, Cytochrome P450 11B2, mitochondrial (Homo sapiens, UniProt P19099)
T4 sequence (P19099 whole entry): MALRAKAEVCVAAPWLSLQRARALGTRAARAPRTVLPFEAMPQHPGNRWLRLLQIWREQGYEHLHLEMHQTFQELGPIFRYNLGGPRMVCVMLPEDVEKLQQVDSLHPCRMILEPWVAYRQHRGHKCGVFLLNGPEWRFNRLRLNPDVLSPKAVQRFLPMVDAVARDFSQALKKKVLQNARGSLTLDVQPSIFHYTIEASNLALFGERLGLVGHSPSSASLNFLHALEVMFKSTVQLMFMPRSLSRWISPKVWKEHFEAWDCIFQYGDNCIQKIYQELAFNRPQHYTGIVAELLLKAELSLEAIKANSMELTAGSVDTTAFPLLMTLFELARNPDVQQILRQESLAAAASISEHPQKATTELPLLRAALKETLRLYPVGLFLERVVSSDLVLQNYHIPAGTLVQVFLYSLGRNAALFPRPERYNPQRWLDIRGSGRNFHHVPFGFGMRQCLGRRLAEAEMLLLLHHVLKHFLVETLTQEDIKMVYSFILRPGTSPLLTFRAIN
Test: Inhibition of human CYP11B2 expressed in hamster V79MZh cells using [1,2-3H]-11-deoxy-corticosterone as substrate
Format: cell-based
Conditions: not given
In short: (§1)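 V79MZh hamster fibroblasts stably expressing human CYP11B1 or CYP11B2, incubated with [1,2-³H]-11-deoxycorticosterone (100 nM) and inhibitor at varying concentrations. IC50 taken as mean of at least three experiments (relative SD under 25%).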

Compound | IC50
O=C1CCc2cc(C(c3ccncc3)c3ccc(Cl)cc3)cc3c2N1CC3 (configuration not stated) | 32 nM
O=C1CCc2cc(C(O)c3ccncc3)cc3c2N1CC3 (configuration not stated) | 563 nM
CC(c1cccnc1)c1cc2c3c(c1)CCN3C(=O)CC2 (configuration not stated) | 37 nM
O=C1CCc2cc(C(O)(c3ccccc3)c3ccncc3)cc3c2N1CC3 (configuration not stated) | 85 nM
COc1ccc(C(c2ccncc2)c2cc3c4c(c2)CCN4C(=O)CC3)cc1 (stereo in doubt; 3k) | 52 nM
O=C1CCc2cc(-c3cccnc3)cc3c2N1CC3 | 1.1 nM
C=C(c1ccncc1)c1cc2c3c(c1)CCN3C(=O)CC2 | 96 nM
COc1cccc(C(c2ccncc2)c2cc3c4c(c2)CCN4C(=O)CC3)c1 (configuration not stated) | 139 nM
O=C1CCc2cc(C(c3ccncc3)c3cccc(Cl)c3)cc3c2N1CC3 (configuration not stated) | 51 nM
O=C1CCc2cc(C(c3ccncc3)c3ccc(F)cc3)cc3c2N1CC3 (configuration not stated) | 56 nM
O=C1CCc2cc(Cc3cccnc3)cc3c2N1CC3 | 74 nM
Cc1cccc(C(c2ccncc2)c2cc3c4c(c2)CCN4C(=O)CC3)c1 (configuration not stated) | 41 nM
N#Cc1ccc(C(c2ccc(C#N)cc2)n2cncn2)cc1 [LETROZOLE] | 1420 nM
COc1ccccc1C(c1ccncc1)c1cc2c3c(c1)CCN3C(=O)CC2 (configuration not stated) | 128 nM
C=C(c1cccnc1)c1cc2c3c(c1)CCN3C(=O)CC2 | 468 nM
O=C1CCc2cc(Cc3ccncc3)cc3c2N1CC3 | 204 nM

Tested on: V79MZh
Test: Selectivity factor, ratio of IC50 for human CYP11B1 to IC50 for human CYP11B2 expressed in hamster V79MZh cells
Format: cell-based
Conditions: not given
In short: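 SF calculated as IC50(CYP11B1)/IC50(CYP11B2). Both IC50s come from V79MZh hamster fibroblasts expressing the human enzyme, with [1,2-³H]-11-deoxycorticosterone at 100 nM as substrate.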

Compound | Ratio IC50
O=C1CCc2cc(C(c3ccncc3)c3ccc(Cl)cc3)cc3c2N1CC3 (configuration not stated) | 2.9
O=C1CCc2cc(C(O)c3ccncc3)cc3c2N1CC3 (configuration not stated) | 0.6
CC(c1cccnc1)c1cc2c3c(c1)CCN3C(=O)CC2 (configuration not stated) | 0.1
O=C1CCc2cc(C(O)(c3ccccc3)c3ccncc3)cc3c2N1CC3 (configuration not stated) | 8.8
O=C1CCc2cc(-c3cccnc3)cc3c2N1CC3 | 650
C=C(c1ccncc1)c1cc2c3c(c1)CCN3C(=O)CC2 | 13
COc1cccc(C(c2ccncc2)c2cc3c4c(c2)CCN4C(=O)CC3)c1 (configuration not stated) | 18
O=C1CCc2cc(C(c3ccncc3)c3cccc(Cl)c3)cc3c2N1CC3 (configuration not stated) | 13
O=C1CCc2cc(C(c3ccncc3)c3ccc(F)cc3)cc3c2N1CC3 (configuration not stated) | 1.6
O=C1CCc2cc(Cc3cccnc3)cc3c2N1CC3 | 0.2
Cc1cccc(C(c2ccncc2)c2cc3c4c(c2)CCN4C(=O)CC3)c1 (configuration not stated) | 33
COc1ccccc1C(c1ccncc1)c1cc2c3c(c1)CCN3C(=O)CC2 (configuration not stated) | 2.2
C=C(c1cccnc1)c1cc2c3c(c1)CCN3C(=O)CC2 | 0.1
O=C1CCc2cc(Cc3ccncc3)cc3c2N1CC3 | 1.1

Molecular target: T5, Cytochrome P450 11B1, mitochondrial (Homo sapiens, UniProt P15538)
T5 sequence (P15538 whole entry): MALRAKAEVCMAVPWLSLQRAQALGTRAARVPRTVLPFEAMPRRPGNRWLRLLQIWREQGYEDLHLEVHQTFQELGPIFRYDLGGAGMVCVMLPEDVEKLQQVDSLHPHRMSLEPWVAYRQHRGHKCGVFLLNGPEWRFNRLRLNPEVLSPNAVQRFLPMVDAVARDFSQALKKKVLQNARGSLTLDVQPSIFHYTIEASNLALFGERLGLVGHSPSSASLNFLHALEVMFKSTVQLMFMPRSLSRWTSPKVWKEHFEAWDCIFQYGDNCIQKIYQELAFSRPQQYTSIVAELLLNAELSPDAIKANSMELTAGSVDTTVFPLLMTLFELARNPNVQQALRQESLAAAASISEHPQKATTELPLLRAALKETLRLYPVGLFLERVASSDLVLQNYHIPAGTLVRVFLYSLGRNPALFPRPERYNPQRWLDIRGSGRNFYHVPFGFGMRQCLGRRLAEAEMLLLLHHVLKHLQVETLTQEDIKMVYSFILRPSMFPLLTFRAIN
Test: Inhibition of human CYP11B1 expressed in hamster V79MZh cells using [1,2-3H]-11-deoxy-corticosterone as substrate
Format: cell-based
Conditions: not given
In short: as §1

Compound | IC50
O=C1CCc2cc(C(c3ccncc3)c3ccc(Cl)cc3)cc3c2N1CC3 (configuration not stated) | 92 nM
O=C1CCc2cc(C(O)c3ccncc3)cc3c2N1CC3 (configuration not stated) | 347 nM
CC(c1cccnc1)c1cc2c3c(c1)CCN3C(=O)CC2 (configuration not stated) | 4 nM
O=C1CCc2cc(C(O)(c3ccccc3)c3ccncc3)cc3c2N1CC3 (configuration not stated) | 745 nM
COc1ccc(C(c2ccncc2)c2cc3c4c(c2)CCN4C(=O)CC3)cc1 (stereo in doubt; 3k) | 810 nM
O=C1CCc2cc(-c3cccnc3)cc3c2N1CC3 | 715 nM
C=C(c1ccncc1)c1cc2c3c(c1)CCN3C(=O)CC2 | 1230 nM
COc1cccc(C(c2ccncc2)c2cc3c4c(c2)CCN4C(=O)CC3)c1 (configuration not stated) | 2540 nM
O=C1CCc2cc(C(c3ccncc3)c3cccc(Cl)c3)cc3c2N1CC3 (configuration not stated) | 646 nM
O=C1CCc2cc(C(c3ccncc3)c3ccc(F)cc3)cc3c2N1CC3 (configuration not stated) | 88 nM
O=C1CCc2cc(Cc3cccnc3)cc3c2N1CC3 | 16 nM
Cc1cccc(C(c2ccncc2)c2cc3c4c(c2)CCN4C(=O)CC3)c1 (configuration not stated) | 1340 nM
N#Cc1ccc(C(c2ccc(C#N)cc2)n2cncn2)cc1 [LETROZOLE] | 2620 nM
COc1ccccc1C(c1ccncc1)c1cc2c3c(c1)CCN3C(=O)CC2 (configuration not stated) | 276 nM
C=C(c1cccnc1)c1cc2c3c(c1)CCN3C(=O)CC2 | 41 nM
O=C1CCc2cc(Cc3ccncc3)cc3c2N1CC3 | 224 nM
